Results as given in paper PMC10682633 (Heliyon, 2023).

How the values were obtained:
[1] = system: mushroom tyrosinase; test: Tyrosinase inhibitory assay; assay type: biochemical; settings: for % inhibition at 50 μM: 50 μM compound, L-DOPA substrate; for IC50: read-out: IC50 (μM) ± RSD, L-DOPA substrate, means ± RSD
[2] = Antioxidant activity, DPPH assay; settings: for % inhibition at 200 μM: 200 μM compound; for IC50: read-out: IC50(μM) ± RSD
[3] = system: tyrosinase; test: Enzyme kinetic studies; assay type: biochemical; settings: Lineweaver-Burk plot; L-DOPA 0-1.5 mM; inhibitor 5-80 μM
How it was run: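 Mushroom tyrosinase with L-DOPA as substrate, tested across several inhibitor concentrations. Reaction rates were plotted as 1/V against 1/[S] (Lineweaver–Burk double-reciprocal plot) to assign the inhibition type. Km was read from this plot.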

[4] = molecular target: tyrosinase; settings: tyrosinase inhibition; cited from earlier work

Row | SMILES | % inhibition at 50 μM [1] | IC50 [1] | % inhibition at 200 μM [2] | further results
1 | O=c1cc(CO)oc(C(Nc2ccccn2)c2ccccc2Br)c1O (stereo not drawn) [Compound 4f, 2-((2-Bromophenyl)(pyridin-2-ylamino)methyl)-3-hydroxy-6-(hydroxymethyl)-4H-pyran-4-one] | 60.85 ± 4.29% | 23.4 ± 4.19 µM | 13.03 ± 2.86% | –
2 | Cc1ccc(C(Nc2ccccn2)c2oc(CO)cc(=O)c2O)cc1 (stereo not drawn) [Compound 4k, 3-Hydroxy-6-(hydroxymethyl)-2-((pyridin-2-ylamino)(p-tolyl)methyl)-4H-pyran-4-one] | 22.28 ± 4.52% | > 50 µM | 26.96 ± 2.54% | –
3 | O=c1cc(CO)oc(C(Nc2ccccn2)c2ccccc2)c1O (stereo not drawn) [Compound 4a, 3-Hydroxy-6-(hydroxymethyl)-2-(phenyl(pyridin-2-ylamino)methyl)-4H-pyran-4-one] | 29.14 ± 2.86% | – | 20.86 ± 4.41% | –
4 | O=c1cc(CO)oc(C(Nc2ccccn2)c2cccc([N+](=O)[O-])c2)c1O (stereo not drawn) [Compound 4h, 3-Hydroxy-6-(hydroxymethyl)-2-((3-nitrophenyl)(pyridin-2-ylamino)methyl)-4H-pyran-4-one] | 74.85 ± 4.26% | 20.4 ± 2.15 µM | – | Mode of inhibition [3]: uncompetitive; % inhibition at 200 μM ([2]; 200 µM): 37.27 ± 5.42%
5 | COc1ccc(C(Nc2ccccn2)c2oc(CO)cc(=O)c2O)cc1[N+](=O)[O-] (stereo not drawn) [Compound 4i, 3-Hydroxy-6-(hydroxymethyl)-2-((4-methoxy-3-nitrophenyl)(pyridin-2-ylamino)methyl)-4H-pyran-4-one] | 56.57 ± 3.84% | 30.9 ± 4.13 µM | 64.24 ± 3.39% | IC50 [2]: 121 ± 10.4 µM
6 | O=c1cc(/C=C/c2cc(=O)c(O)co2)occ1O [B, (E)-6,6'-(ethene-1,2-diyl)bis(3-hydroxy-4H-pyran-4-one)] | – | – | – | IC50 [4]: 3.63 µM
7 | O=c1cc(CO)oc(C(Nc2ccccn2)c2ccc(COc3ccccc3)cc2)c1O (stereo not drawn) [Compound 4m, 3-Hydroxy-6-(hydroxymethyl)-2-((4-(phenoxymethyl)phenyl)(pyridin-2-ylamino)methyl)-4H-pyran-4-one] | 35.42 ± 2.43% | – | 23.30 ± 5.17% | –
8 | Cc1cccc(C(Nc2ccccn2)c2oc(CO)cc(=O)c2O)c1 (stereo not drawn) [Compound 4j, 3-Hydroxy-6-(hydroxymethyl)-2-((pyridin-2-ylamino)(m-tolyl)methyl)-4H-pyran-4-one] | – | > 50 µM | 17.90 ± 6.77% | % inhibition at 50 μM ([1]; 50 µM): 16.85 ± 3.14%
9 | O=c1cc(CO)oc(C(Nc2ccccn2)c2cccc(Br)c2)c1O (stereo not drawn) [Compound 4g, 2-((3-Bromophenyl)(pyridin-2-ylamino)methyl)-3-hydroxy-6-(hydroxymethyl)-4H-pyran-4-one] | 33.71 ± 4.88% | – | 18.44 ± 1.54% | –
10 | O=c1c(O)c(-c2ccc(O)c(O)c2)oc2cc(O)cc(O)c12 [Quercetin, reference compound] | – | – | – | IC50 [2]: 18.6 ± 2.19 µM
11 | O=c1cc(CO)oc(C(Nc2ccccn2)c2ccccc2Cl)c1O (stereo not drawn) [Compound 4d, 2-((2-Chlorophenyl)(pyridin-2-ylamino)methyl)-3-hydroxy-6-(hydroxymethyl)-4H-pyran-4-one] | 60.35 ± 1.43% | 22.4 ± 3.34 µM | 19.49 ± 3.98% | –
12 | O=c1cc(CO)oc(C(Nc2ccccn2)c2cccc(Cl)c2)c1O (stereo not drawn) [Compound 4e, 2-((3-Chlorophenyl)(pyridin-2-ylamino)methyl)-3-hydroxy-6-(hydroxymethyl)-4H-pyran-4-one] | 50.57 ± 2.65% | 44.7 ± 3.59 µM | 17.21 ± 4.01% | –
13 | COc1cccc(C(Nc2ccccn2)c2oc(CO)cc(=O)c2O)c1O (stereo not drawn) [Compound 4l, 3-Hydroxy-2-((2-hydroxy-3-methoxyphenyl)(pyridin-2-ylamino)methyl)-6-(hydroxymethyl)-4H-pyran-4-one] | 52.07 ± 5.27% | 37.1 ± 5.42 µM | 30.61 ± 5.76% | –
14 | O=c1cc(CO)oc(C(Nc2ccccn2)c2ccccc2F)c1O (stereo not drawn) [Compound 4b, 2-((2-Fluorophenyl)(pyridin-2-ylamino)methyl)-3-hydroxy-6-(hydroxymethyl)-4H-pyran-4-one] | 59.42 ± 5.71% | 28.2 ± 3.63 µM | 14.09 ± 4.10% | –
15 | O=c1cc(CO)oc(C(Nc2ccccn2)c2cccc(F)c2)c1O (stereo not drawn) [Compound 4c, 2-((3-Fluorophenyl)(pyridin-2-ylamino)methyl)-3-hydroxy-6-(hydroxymethyl)-4H-pyran-4-one] | 28.47 ± 1.59% | – | 18.65 ± 3.05% | –
